Experimental data published in ChEMBL document CHEMBL1125790, “Spiro[fluoreneisothiazolidin]one dioxides: new aldose reductase and L-hexonate dehydrogenase inhibitors” (J Med Chem, 1991).

Columns and labels:
[1] = target: Aldo-keto reductase family 1 member B1 (Rattus norvegicus, UniProt P07943); test: In vitro inhibition of Aldose reductase (AR) from rat lens (RL)
Summary of the method: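 Unfractionated rat lens supernatant (50–100 μg protein) run in the reverse direction: 50 mmol/L potassium phosphate pH 7.5, 12 mmol/L benzyl alcohol, 12 μmol/L oxidized 3-acetylpyridine adenine dinucleotide phosphate, room temperature. Reduced analogue formation followed fluorometrically at 365/480 nm. Same enzyme activity used for all inhibitors. IC50 from linear regression over the linear part of the dose–response curve.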

[2] = target: Aldo-keto reductase family 1 member B1 (Rattus norvegicus) (UniProt P07943); test: Selectivity as ratio of IC50 for rat lens and kidney […]
[3] = target: Aldo-keto reductase family 1 member A1 (Rattus norvegicus, UniProt P51635); test: In vitro inhibitory activity against L-Hexonate Dehydrogenase (L-HDH) from rat kidney (RK)
Sequence of Aldo-keto reductase family 1 member A1 (P51635 whole entry, looked up): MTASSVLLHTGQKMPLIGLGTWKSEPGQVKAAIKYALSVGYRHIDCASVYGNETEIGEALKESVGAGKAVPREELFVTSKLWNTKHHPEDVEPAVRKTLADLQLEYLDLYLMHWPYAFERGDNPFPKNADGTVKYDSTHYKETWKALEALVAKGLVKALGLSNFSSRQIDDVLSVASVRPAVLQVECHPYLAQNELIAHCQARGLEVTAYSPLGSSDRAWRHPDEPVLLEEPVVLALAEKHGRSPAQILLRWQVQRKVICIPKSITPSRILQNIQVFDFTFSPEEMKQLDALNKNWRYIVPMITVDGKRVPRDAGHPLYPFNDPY

Structure (SMILES) | IC50 [1] [µM] | Selectivity quotient [2] | IC50 [3] [µM]
O=C1NS(=O)(=O)CC12c1cc(F)ccc1-c1ccc(F)cc12 | 6150 | 1640 | 3.75
O=C1NS(=O)(=O)CC12c1ccccc1-c1ccccc12 | > 10000 | > 2000 | 4.5
O=C1CC2(c3ccccc3-c3ccccc32)S(=O)(=O)N1 | 1.9 | 1.09 | 1.75
O=C1CC2(c3ccccc3-c3ccc(F)cc32)S(=O)(=O)N1 (centres undefined) | 0.169 | 1.12 | 0.151
O=C1NS(=O)(=O)CC12c1ccccc1-c1ccc(F)cc12 (centres undefined) | > 10000 | > 5000 | 2.1
COc1ccc2c(C(=S)N(C)CC(=O)O)cccc2c1C(F)(F)F [TOLRESTAT] | 0.002 | – | –
O=C(O)Cc1nn(Cc2ccc(Br)cc2F)c(=O)c2ccccc12 [PONALRESTAT] | 0.02 | 0.008 | 2.4
O=C1CC2(c3ccccc3-c3ccc(Cl)cc32)S(=O)(=O)N1 (centres undefined) | 0.233 | 2.22 | 0.105
O=C1NS(=O)(=O)CC12c1ccccc1-c1ccc(Cl)cc12 (centres undefined) | 2370 | 675 | 3.51
O=C1NC(=O)C2(N1)c1cc(F)ccc1-c1ccc(F)cc12 | 0.009 | 1.8 | 0.005
O=C1CC2(C(=O)N1)c1cc(F)ccc1-c1ccc(F)cc12 | 0.005 | 0.56 | 0.009
O=C1CC2(c3cc(F)ccc3-c3ccc(F)cc32)S(=O)(=O)N1 | 0.018 | 0.68 | 0.027
